In ChEMBL document CHEMBL5303300, “EUbOPEN Chemogenomics Library - Multiplex” (2023):
Values joined by “and” are separate entries in the source; they are usually repeats but may differ in a detail not shown here. Identical values can stand only once.

Test system: U2OS
Experiment: Multiplex assay against U2OS
Type: toxicity, cell-based
Settings: human, number of replicates 2
How it was run: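 Imaging took place on a CQ1 microscope at 37°C and 5% CO2 once compound had been added to live cells stained at seeding with Hoechst33342, BioTracker Green Microtubule Cytoskeleton Dye, MitoTracker Red and Annexin V Alexa Fluor 680. CellPathfinder machine-learning gating classed cells as Hoechst high-intensity objects or normal cells, classed normal cells as having healthy, pyknosed or fragmented nuclei, and classed pyknosed cells as mitotic or apoptotic. Tubulin, mitochondrial-mass and membrane-permeability phenotypes are per cents of the healthy-nucleus cells.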

[1] = 12 h, 1 µM, compound concentration 1 uM
[2] = 12 h, 10 µM, compound concentration 10 uM
[3] = 24 h, 1 µM, compound concentration 1 uM
[4] = 24 h, 10 µM, compound concentration 10 uM
[5] = 48 h, 1 µM, compound concentration 1 uM
[6] = 48 h, 10 µM, compound concentration 10 uM
[7] = 12 h, 0 µM, compound concentration 0 uM
[8] = 24 h, 0 µM, compound concentration 0 uM
[9] = 48 h, 0 µM, compound concentration 0 uM

SMILES: c1ccc2c(-c3coc4cc(-c5ccc(N6CCNCC6)cc5)cnc34)ccnc2c1
- Population Healthy Nuclei (%) [1]: 82% and 84%
- Population Mitochondria Different-Phenotype (%) [1]: 0% and 2%
- Population Normal (%) [1]: 100%
- Population Pyknosed Nuclei (%) [1]: 0% and 10%
- Population Tubulin-Different-Phenotype (%) [1]: 84% and 81%
- Population Apoptotic (%) [2]: 93% and 90%
- Population Healthy Nuclei (%) [2]: 0% and 6%
- Population Mitochondria Different-Phenotype (%) [2]: 100% and 75%
- Population Mitotic Cells (%) [2]: 6% and 10%
- Population Normal (%) [2]: 100% and 98%
- Population Pyknosed Nuclei (%) [2]: 95% and 60%
- Population Tubulin-Different-Phenotype (%) [2]: 100%
- Total Cell Count [2]: 163 and 67
- Population Apoptotic (%) [3]: 100% and 76%
- Population Healthy Nuclei (%) [3]: 91% and 82%
- Population Mitochondria Different-Phenotype (%) [3]: 0%
- Population Mitotic Cells (%) [3]: 0% and 23%
- Population Normal (%) [3]: 100%
- Population Pyknosed Nuclei (%) [3]: 2% and 10%
- Population Tubulin-Different-Phenotype (%) [3]: 81% and 82%
- Population Apoptotic (%) [4]: 92% and 87%
- Population Healthy Nuclei (%) [4]: 0% and 4%
- Population Mitotic Cells (%) [4]: 7% and 12%
- Population Normal (%) [4]: 98% and 97%
- Population Pyknosed Nuclei (%) [4]: 93% and 56%
- Population Tubulin-Different-Phenotype (%) [4]: 100% and 66%
- Total Cell Count [4]: 160 and 71
- Population Apoptotic (%) [5]: 75%
- Population Healthy Nuclei (%) [5]: 83% and 84%
- Population Mitochondria Different-Phenotype (%) [5]: 0%
- Population Mitotic Cells (%) [5]: 25%
- Population Normal (%) [5]: 100%
- Population Pyknosed Nuclei (%) [5]: 6% and 10%
- Population Tubulin-Different-Phenotype (%) [5]: 87%
- Population Apoptotic (%) [6]: 91%
- Population Healthy Nuclei (%) [6]: 8% and 1%
- Population Mitotic Cells (%) [6]: 8%
- Population Normal (%) [6]: 98%
- Population Pyknosed Nuclei (%) [6]: 39% and 87%
- Population Tubulin-Different-Phenotype (%) [6]: 57% and 100%
- Total Cell Count [6]: 87 and 164

SMILES: COc1cc(C(N)=O)ccc1Nc1ncc2c(n1)N(CCC(C)C)[C@H](C)C(=O)N2C
- Population Apoptotic (%) [7]: 42% and 75%
- Population Healthy Nuclei (%) [7]: 45% and 69%
- Population Hoechst High Intensity Objects (%) [7]: 0%
- Population Membrane Permeable-Phenotype (%) [7]: 31% and 42%
- Population Mitochondria Different-Phenotype (%) [7]: 15% and 27%
- Population Mitotic Cells (%) [7]: 57% and 24%
- Population Normal (%) [7]: 100%
- Population Pyknosed Nuclei (%) [7]: 16% and 18%
- Population Tubulin-Different-Phenotype (%) [7]: 78% and 56%
- Population Apoptotic (%) [1]: 100% and 61%
- Population Healthy Nuclei (%) [1]: 66% and 76%
- Population Hoechst High Intensity Objects (%) [1]: 0%
- Population Membrane Permeable-Phenotype (%) [1]: 7% and 1%
- Population Normal (%) [1]: 100%
- Population Pyknosed Nuclei (%) [1]: 4% and 14%
- Population Tubulin-Different-Phenotype (%) [1]: 92% and 81%
- Population Apoptotic (%) [8]: 100% and 89%
- Population Fragmented Nuclei (%) [8]: 46% and 22%
- Population Healthy Nuclei (%) [8]: 41% and 54%
- Population Hoechst High Intensity Objects (%) [8]: 0%
- Population Membrane Permeable-Phenotype (%) [8]: 76% and 33%
- Population Mitochondria Different-Phenotype (%) [8]: 70% and 40%
- Population Mitotic Cells (%) [8]: 0% and 10%
- Population Normal (%) [8]: 100%
- Population Pyknosed Nuclei (%) [8]: 12% and 23%
- Population Tubulin-Different-Phenotype (%) [8]: 88% and 47%
- Population Apoptotic (%) [3]: 66% and 94%
- Population Healthy Nuclei (%) [3]: 32% and 73%
- Population Hoechst High Intensity Objects (%) [3]: 0%
- Population Normal (%) [3]: 100%
- Population Pyknosed Nuclei (%) [3]: 12% and 8%
- Population Tubulin-Different-Phenotype (%) [3]: 87% and 85%
- Population Apoptotic (%) [9]: 75% and 95%
- Population Fragmented Nuclei (%) [9]: 57% and 39%
- Population Healthy Nuclei (%) [9]: 34% and 30%
- Population Hoechst High Intensity Objects (%) [9]: 0%
- Population Membrane Permeable-Phenotype (%) [9]: 82% and 72%
- Population Mitochondria Different-Phenotype (%) [9]: 70%
- Population Normal (%) [9]: 100%
- Population Tubulin-Different-Phenotype (%) [9]: 76% and 82%
- Population Apoptotic (%) [5]: 100% and 84%
- Population Fragmented Nuclei (%) [5]: 61% and 25%
- Population Hoechst High Intensity Objects (%) [5]: 0%
- Population Mitotic Cells (%) [5]: 0% and 15%
- Population Normal (%) [5]: 100%
- Population Pyknosed Nuclei (%) [5]: 17% and 12%
- Population Tubulin-Different-Phenotype (%) [5]: 100% and 93%

SMILES: C=CC(=O)Nc1cccc(C)c1Nc1ncc2cc(-c3c(Cl)c(OC)cc(OC)c3Cl)ccc2n1
- Population Apoptotic (%) [1]: 81% and 76%
- Population Fragmented Nuclei (%) [1]: 9% and 3%
- Population Healthy Nuclei (%) [1]: 69% and 91%
- Population Hoechst High Intensity Objects (%) [1]: 1% and 0%
- Population Membrane Permeable-Phenotype (%) [1]: 5% and 0%
- Population Mitochondria Different-Phenotype (%) [1]: 0%
- Population Mitotic Cells (%) [1]: 18% and 23%
- Population Normal (%) [1]: 98% and 100%
- Population Tubulin-Different-Phenotype (%) [1]: 75% and 77%
- Population Apoptotic (%) [2]: 54% and 69%
- Population Healthy Nuclei (%) [2]: 45% and 68%
- Population Hoechst High Intensity Objects (%) [2]: 0%
- Population Membrane Permeable-Phenotype (%) [2]: 0% and 5%
- Population Mitochondria Different-Phenotype (%) [2]: 0% and 9%
- Population Mitotic Cells (%) [2]: 45% and 30%
- Population Normal (%) [2]: 100%
- Population Pyknosed Nuclei (%) [2]: 33% and 26%
- Population Tubulin-Different-Phenotype (%) [2]: 80% and 56%
- Population Apoptotic (%) [3]: 71% and 50%
- Population Healthy Nuclei (%) [3]: 63% and 88%
- Population Hoechst High Intensity Objects (%) [3]: 1% and 0%
- Population Membrane Permeable-Phenotype (%) [3]: 0% and 1%
- Population Mitochondria Different-Phenotype (%) [3]: 0%
- Population Mitotic Cells (%) [3]: 28% and 50%
- Population Normal (%) [3]: 98% and 100%
- Population Pyknosed Nuclei (%) [3]: 18% and 8%
- Population Tubulin-Different-Phenotype (%) [3]: 87% and 78%
- Population Apoptotic (%) [4]: 86% and 90%
- Population Fragmented Nuclei (%) [4]: 17% and 7%
- Population Healthy Nuclei (%) [4]: 40% and 54%
- Population Hoechst High Intensity Objects (%) [4]: 0%
- Population Membrane Permeable-Phenotype (%) [4]: 0% and 1%
- Population Mitochondria Different-Phenotype (%) [4]: 0% and 8%
- Population Mitotic Cells (%) [4]: 13% and 9%
- Population Normal (%) [4]: 100%
- Population Pyknosed Nuclei (%) [4]: 42% and 38%
- Population Tubulin-Different-Phenotype (%) [4]: 92% and 65%
- Population Apoptotic (%) [5]: 70% and 59%
- Population Fragmented Nuclei (%) [5]: 10% and 1%
- Population Healthy Nuclei (%) [5]: 72% and 88%
- Population Hoechst High Intensity Objects (%) [5]: 1% and 0%
- Population Membrane Permeable-Phenotype (%) [5]: 4% and 1%
- Population Mitochondria Different-Phenotype (%) [5]: 1% and 0%
- Population Mitotic Cells (%) [5]: 29% and 40%
- Population Normal (%) [5]: 98% and 99%
- Population Pyknosed Nuclei (%) [5]: 17% and 9%
- Population Tubulin-Different-Phenotype (%) [5]: 90% and 85%
- Population Apoptotic (%) [6]: 77% and 93%
- Population Fragmented Nuclei (%) [6]: 6% and 9%
- Population Healthy Nuclei (%) [6]: 31% and 40%
- Population Hoechst High Intensity Objects (%) [6]: 0% and 1%
- Population Membrane Permeable-Phenotype (%) [6]: 11% and 10%
- Population Mitochondria Different-Phenotype (%) [6]: 11% and 10%
- Population Normal (%) [6]: 100% and 98%
- Population Pyknosed Nuclei (%) [6]: 62% and 50%
- Population Tubulin-Different-Phenotype (%) [6]: 100% and 91%
